# This is a sample that favours compounds with a hit; in the whole collection about 2.2% have one here.
# DDE Tn6 FP inh: disrupts Tn6 cyclic peptide binding to fibrin D-Dimer-E complex; P02675; Fibrin DD(E) TRITC-Tn6 fluorescence polarization displacement; inhibition, % at 8.3 µM; 0.21% of 370,000 active; AID 720509;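 active = inhibition above a per-campaign cutoff: mean of compounds within control limits plus 3 SD, cut at about 15% in these data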;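 note: 0% = median of all compound wells on the plate and 100% = blocking peptide control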
# Tn7 DDE FP: DD(E)-Tn7 binding inhibition, primary FP screen | 0.13% of 370,000 active | FP displacement of FITC-Tn7 peptide from fibrin DD(E); 0% = median of compound wells per plate | P02675 | inhibition, % at 8.3 µM | AID 720508;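 active = inhibition above the mean of compounds falling within the control limits plus 3 SD of them, cut at about 14% in these data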;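 note: 0% = plate median of compound wells and 100% = 10 µM Aha-Tn7 peptide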
#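 assay system = human clot-derived fibrin DD(E) complex | quantity = Fibrin-DD(E) at 2 µM final | timing = 10 min preincubation, 3 h with tracer, room temperature | signal = fluorescence polarization | measure = percent inhibition | benchmarks = high control wells with 10 µM unlabelled Aha-Tn7 peptide (full inhibition) | replicates = singlicate testing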
# Neddyl block: blocks human cullin neddylation; P61081+Q13564; TR-FRET cullin neddylation, biochemical; calls only at 25 µM; 0.58% of 360,000 active; AID 651699; in the data active = inhibition above about 36%
# Target sequence (P61081 whole entry, looked up): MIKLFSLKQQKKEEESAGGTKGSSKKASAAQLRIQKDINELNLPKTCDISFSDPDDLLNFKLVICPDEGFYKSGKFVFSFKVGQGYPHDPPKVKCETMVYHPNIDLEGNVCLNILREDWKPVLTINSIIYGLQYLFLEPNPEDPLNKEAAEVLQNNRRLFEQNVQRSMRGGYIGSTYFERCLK
# Target sequence (Q13564 whole entry, looked up): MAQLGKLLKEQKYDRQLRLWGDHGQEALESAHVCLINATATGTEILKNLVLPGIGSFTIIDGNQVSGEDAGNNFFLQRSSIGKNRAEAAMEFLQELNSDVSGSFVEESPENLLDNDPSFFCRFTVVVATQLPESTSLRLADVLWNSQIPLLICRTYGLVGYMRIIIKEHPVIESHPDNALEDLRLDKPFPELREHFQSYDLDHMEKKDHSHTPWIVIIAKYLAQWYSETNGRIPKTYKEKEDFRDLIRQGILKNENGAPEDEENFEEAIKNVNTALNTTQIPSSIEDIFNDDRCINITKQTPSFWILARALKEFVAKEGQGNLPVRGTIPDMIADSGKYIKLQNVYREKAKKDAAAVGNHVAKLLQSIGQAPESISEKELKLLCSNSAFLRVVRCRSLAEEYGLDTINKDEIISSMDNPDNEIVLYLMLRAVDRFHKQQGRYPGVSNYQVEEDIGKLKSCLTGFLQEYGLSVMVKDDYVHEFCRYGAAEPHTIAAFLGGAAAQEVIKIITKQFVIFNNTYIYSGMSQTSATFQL
# KLK7 zymogen act: activators of human kallikrein-7 zymogen | purified proKLK7, EDANS-DABCYL substrate fluorescence; 100% is mature enzyme control, 0% vehicle | activation, % at 7 µM | 0.9% of 370,000 active | AID 652039;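 active = activation above the mean of all tested compounds plus 3 SD, computed per campaign excluding outliers beyond control limits, cut at about 13% in these data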
# SKN-1 block: inhibitors of C. elegans SKN-1; C. elegans VP596 Pgst-4::GFP/RFP ratio, acrylamide-induced, 24 h; inhibition, % at 21.8 µM; 0.49% of 360,000 active; AID 624304;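 active = interference check ratio from 0.5 to 1.5 plus GFP to RFP signal ratio inhibition reaching or exceeding a fixed threshold, cut at about 30% in these data, passing the limit was not always enough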
# MT1-MMP act inh: blocks activation of human MT1-MMP. P50281. HT1080 RFP-PRO-GFP cells, GFP/RFP ratio fluorescence, overnight; percent of plate control window, DMSO zero. GFP/RFP ratio change, % at 20 µM. 0.061% of 360,000 active;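 active = GFP/RFP ratio change of at least 30% with cell ATP level not reduced by more than half and red fluorescence within 50% of control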
#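 Material – HT1080 RFP-PRO-GFP cells · Control set – DMSO wells and RFP-L50D-GFP cells · Incubation – overnight cell settling, then overnight compound exposure, 37 °C, 5% CO2 · Compound dosing – single-point 20 µM compound, 1% DMSO · Read-out – GFP/RFP fluorescence ratio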
# DDE Tn7 confirm: confirmation of inhibitors of Tn7 binding to human fibrin DD(E); FP displacement of TRITC-Tn7 peptide from DD(E); 0% set at plate's compound-well median; inhibition, % at 8.3 µM; shares compounds with Tn7 DDE FP; 5% of 460 active;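 active = inhibition above the campaign cutoff, the mean of compounds within control limits plus 3 SD, cut at about 14% in these data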;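 note: 100% = median FP of high control wells holding Aha-Tn7 inhibitor peptide; displacers lower polarization since freed probe rises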
# DDE Tn7 FP ctr: DD(E)-Tn7 binding inhibition, counter-screen. inhibition, % at 8.3 µM. fibrin DD(E), TRITC-Tn7 probe displacement, fluorescence polarization. 3% of 460 active. shares compounds with Tn7 DDE FP. AID 720633;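 active = inhibition above the cutoff, the mean of compounds lying between the control bounds plus 3 SD of those compounds, cut at about 17% in these data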;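 note: 0% = median of compound sample wells and 100% = excess unlabeled Aha-Tn7 peptide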
# Numbers without * were called inactive; i = inactive; · = no result shown.
SMILES,DDE Tn6 FP inh,Tn7 DDE FP,Neddyl block,KLK7 zymogen act,SKN-1 block,MT1-MMP act inh,DDE Tn7 confirm,DDE Tn7 FP ctr
COC(=O)CNC(=O)CN1C(=O)NC2(CCCc3ccccc32)C1=O (stereo not drawn),3.1,6.6,i,-0.1,14.2,1.1,·,·
COC(=O)C1CSC(C(=O)OC)N1C(=O)Nc1ccc(Cl)c(Cl)c1 (stereo not drawn),3.5,15.0*,i,0.1,-2.5,-0.9,1.2,-1.8
Cn1c(=O)c2c(nc(NCC3CCCO3)n2C)n(C)c1=O (stereo not drawn),1.4,1.7,i,0.5,16.2,4.0,·,·
CN(C)S(=O)(=O)N1CCC(Oc2ccc(C(=O)N3C[C@@H]4CCC[C@H]3C4)cc2)CC1,9.5,14.1*,i,0.4,3.4,0.3,3.8,-2.8
CC12CCC(C(=O)O)(C/C1=N\O)C2(C)C (stereo not drawn),-3.8,0.6,i,0.6,28.4,0.7,·,·
CC1(C)CC(=O)C2=C(C1)N(Cc1ccco1)C(=O)C2(NC(=O)C1CCCCC1)C(F)(F)F (stereo not drawn),-1.7,14.0*,i,-1.2,-15.7,·,1.5,5.1
O=C(CN1CCN(c2ccccc2)CC1)Nc1ccccc1Sc1ccccc1,6.7,-0.9,i,-0.4,18.3,-7.5,·,·
Cc1cccc(NC(=O)Cn2nnc3sc4c(c3c2=O)CC(C)(C)OC4)c1,1.0,3.6,i,0.2,-6.7,1.9,·,·
Cc1ccccc1NC(=O)CNc1ccccc1C(=O)NCc1ccco1,-4.9,3.1,·,3.1,-11.2,3.2,·,·
Cc1ncccc1C(=O)N1CCCC(C(=O)c2ccc3c4c(cccc24)CC3)C1 (stereo not drawn),-0.2,-5.0,i,-2.9,11.1,-2.8,·,·
O=C(Nc1cccc(Cl)c1)N1CCCC1,5.5,14.1*,i,-0.9,-7.0,3.7,-0.3,-2.1
O=C(OCC(=O)N1CCCc2ccccc21)c1cccc(C(F)(F)F)c1,2.6,14.7*,i,-0.7,4.5,0.2,2.8,4.3
O=C(Nc1nn[nH]n1)c1ccc(S(=O)(=O)N2CCCCC2)cc1,-4.3,2.2,i,0.1,11.8,2.5,·,·
COc1ccc(N(CC(=O)NCc2ccc3c(c2)OCO3)S(=O)(=O)c2ccc(O)c(C(=O)O)c2)cc1,1.5,14.9*,i,0.2,-9.2,0.6,-2.4,-8.6
N/C(=N\OC(=O)c1ccco1)c1ccccc1,-5.6,6.0,i,0.5,12.5,0.0,·,·
NC(=O)C1CCN(C(=S)NCc2ccc3c(c2)OCO3)CC1,8.0,14.6*,i,0.3,-2.2,3.6,-0.1,-3.6
CC(=O)Nc1ccc(S(=O)(=O)n2nc(-c3ccc(C)cc3)nc2N)cc1,-4.5,14.0*,i,0.9,-18.6,4.8,-0.9,-4.8
O=C1NC(c2ccc3ccccc3c2)Nc2ccccc21 (stereo not drawn),-3.4,3.2,·,11.8,4.7,3.9,·,·
Cc1ccc(-c2[nH]nc(N)c2N=Nc2ccccc2C)cc1,-4.7,-3.1,i,-0.1,4.0,1.1,·,·
O=C(N/N=C/c1sc(N2CCOCC2)nc1-c1ccccc1)c1cccc(S(=O)(=O)N2CCCC2)c1,-1.8,0.7,·,-36.9,3.2,-28.6,·,·
Cc1ccc(S(=O)(=O)N2C[C@]3(O)C[C@@H]4C(=O)N(c5ccccc5)C(=O)[C@@H]4C[C@]3(OC(=O)NCc3ccco3)C2)cc1,3.7,-0.5,i,-0.5,-11.8,2.8,·,·
O=C(c1cccc(OC2CCN(Cc3ccc(F)cc3Cl)CC2)c1)N1CCCC1,0.5,7.9,i,0.7,-5.3,0.2,·,·
C#CCN1CC(COCCCC)Oc2cccc(F)c2S1(=O)=O (stereo not drawn),-9.6,-0.8,·,0.1,·,·,·,·
O=C(CNC(=O)c1cccc(F)c1)N/N=C/c1cccc([N+](=O)[O-])c1,-11.2,-8.4,i,-0.8,13.4,7.2,·,·
CC1=C(C(=O)OC(C)C)C(c2ccc3c(c2)OCO3)NC(=O)N1 (stereo not drawn),-5.8,16.2*,i,0.3,1.7,-2.1,3.1,-1.1
SMILES,DDE Tn6 FP inh,Tn7 DDE FP,Neddyl block,KLK7 zymogen act,SKN-1 block,MT1-MMP act inh,DDE Tn7 confirm,DDE Tn7 FP ctr
CS(=O)(=O)N1CCC2(CC1)OCCN2S(=O)(=O)c1ccccc1,-10.1,4.8,i,0.6,13.3,2.0,·,·
COc1ccc2c(c1)CO[C@H]([C@H](O)COC(C)=O)[C@H]2/C=C/c1ccccc1,-5.3,14.7*,·,0.5,·,·,9.9,4.8
CC1=NC(C(F)(F)F)(C(F)(F)F)C2=C(CC(C)(C)CC2=O)N1Cc1ccco1,-8.5,13.9*,i,-0.1,-3.5,1.5,5.5,2.9
Cc1cc(-c2ccc(C(C)C)c(S(=O)(=O)Nc3ccccn3)c2)on1,9.8,17.6*,i,2.9,19.5,-1.6,-2.1,-7.1
CCOc1ccc(OCCSc2nc3ccccc3o2)cc1,-3.5,-3.8,i,-0.2,19.1,0.6,·,·
Cc1ccc[n+](-c2nc([O-])sc2C=O)c1,-3.4,24.9*,i,-0.1,-31.0,-105.3,5.1,-2.6
O=C(CCC(=O)Nc1ccc(F)cc1)N/N=C/c1cccs1,-1.6,0.4,i,0.3,28.5,-1.2,·,·
CC(CC(=O)Nc1ccc2c(c1)c(=O)n(C)n2Cc1ccc(F)cc1)c1ccccc1 (stereo not drawn),-3.3,-2.8,·,3.2,0.0,4.9,·,·
O=C(NNc1nc2c(F)cccc2s1)C1=COCCO1,-6.6,1.0,i,0.2,1.3,2.1,·,·
C=CC[C@@H](CC(=O)N(CCO)Cc1ccccc1)C(=O)N[C@H](COC(=O)[C@@H](CC=C)Cc1ccc(F)cc1)Cc1ccccc1,3.2,16.2*,i,0.1,-1.9,-26.7,-0.6,-3.6
Cc1cccc(NC(=O)c2cc(-c3ccc(C)s3)nc3ccccc23)n1,2.1,-3.9,·,-91.6,3.1,-18.0,·,·
COC(=O)C(C(C)C)N(Cc1cc(OC)cc(OC)c1)S(=O)(=O)CCl (stereo not drawn),0.7,14.7*,i,0.7,1.8,4.3,-0.3,-3.6
c1ccc(Oc2ncnc3oc(-c4ccccc4)cc23)cc1,0.1,0.4,i,-0.5,-12.2,-1.3,·,·

# Compound activity deposited in PubChem BioAssay by several laboratories.
